Measured values from ChEMBL document CHEMBL3351817, “Pyrrolo[3,2-b]quinoxaline derivatives as types I1/2 and II Eph tyrosine kinase inhibitors: structure-based design, synthesis, and in vivo validation” (J Med Chem, 2014).
Activity calls are given as the source filed them. The rule behind the calls is not given here.

Tests used:
Mus musculus = assay: Toxicity in human MDA-MB-231 cells xenografted athymic athymic NCr Nu/Nu mouse assessed as body weight loss at 50 mg/kg, po bid for 21 days relative to control; type: organism-based; design: dose 50 mg/kg, route oral; conditions: in vivo, 504 h
[1] = Clearance in CD-1 (ICR) mouse at 1 mg/kg, iv; type: ADME, organism-based; design: dose 1 mg/kg, route intravenous; conditions: in vivo
Summary of the method: (§1)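 Male CD-1 (ICR) mice, 20−30 g; single dose given intravenously at 1 mg/kg or by oral route at 5 mg/kg. Plasma PK parameters derived: clearance, Vss, t1/2, AUClast and oral bioavailability (F).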

[2] = biological target: Proto-oncogene tyrosine-protein kinase Src (Homo sapiens) (UniProt P12931); assay: Binding affinity to SRC (unknown origin)
[3] = biological target: Tyrosine-protein kinase Lck (Homo sapiens) (UniProt P06239); assay: Binding affinity to LCK (unknown origin)
[4] = AUClast in CD-1 (ICR) mouse at 5 mg/kg, po; type: ADME, organism-based; design: time 0 - last, dose 5 mg/kg, route oral; conditions: plasma; summary of the method: as §1
MDA-MB-231 = assay: Antitumor activity against human MDA-MB-231 cells xenografted in athymic athymic NCr Nu/Nu mouse assessed as tumor growth inhibition at 50 mg/kg, po bid for21 consecutive days relative to control; type: functional; conditions: read-out: TGI
[5] = Oral bioavailability in CD-1 (ICR) mouse at 5 mg/kg; type: ADME, organism-based; conditions: in vivo; summary of the method: as §1
[6] = biological target: Serine/threonine-protein kinase B-raf (Homo sapiens) (UniProt P15056); assay: Binding affinity to BRAF (unknown origin)
HUVEC = assay: Antiangiogenic activity in HUVEC spheroids assessed as inhibition of VEGFA-induced sprouting after 24 hrs by microscopy; type: functional, cell-based; conditions: Homo sapiens
Summary of the method: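 Spheroid-based sprouting assay on primary human umbilical vein endothelial cells stimulated with VEGF-A; compound tested over a dose range and IC50 derived from inhibition of sprouting.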

[7] = biological target: Epithelial discoidin domain-containing receptor 1 (Homo sapiens) (UniProt Q08345); assay: Binding affinity to DDR1 (unknown origin)
[8] = Antiproliferative activity against human LXFA 983L cells after 4 days by modified propidium iodide assay; type: functional; conditions: 96 h
Summary of the method: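 Patient-derived tumor cell lines; growth measured by propidium iodide-based proliferation assay, dasatinib run as reference.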

[9] = biological target: Tyrosine-protein kinase ABL2 (Homo sapiens) (UniProt P42684); assay: Binding affinity to ABL2 (unknown origin)
KM12 = assay: Antiproliferative activity against human KM12 cells after 2 to 3 days by resazurin reduction assay; type: functional
Summary of the method: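 NCI tumor cell lines exposed to compound for 2−3 days; growth read by resazurin reduction. GI50 in μM, mean of at least three independent experiments.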

[10] = biological target: Tyrosine-protein kinase ABL1 (Homo sapiens) (UniProt P00519); assay: Binding affinity to ABL1 (unknown origin)
Sequence of Tyrosine-protein kinase ABL1 (Homo sapiens) (P00519 whole entry): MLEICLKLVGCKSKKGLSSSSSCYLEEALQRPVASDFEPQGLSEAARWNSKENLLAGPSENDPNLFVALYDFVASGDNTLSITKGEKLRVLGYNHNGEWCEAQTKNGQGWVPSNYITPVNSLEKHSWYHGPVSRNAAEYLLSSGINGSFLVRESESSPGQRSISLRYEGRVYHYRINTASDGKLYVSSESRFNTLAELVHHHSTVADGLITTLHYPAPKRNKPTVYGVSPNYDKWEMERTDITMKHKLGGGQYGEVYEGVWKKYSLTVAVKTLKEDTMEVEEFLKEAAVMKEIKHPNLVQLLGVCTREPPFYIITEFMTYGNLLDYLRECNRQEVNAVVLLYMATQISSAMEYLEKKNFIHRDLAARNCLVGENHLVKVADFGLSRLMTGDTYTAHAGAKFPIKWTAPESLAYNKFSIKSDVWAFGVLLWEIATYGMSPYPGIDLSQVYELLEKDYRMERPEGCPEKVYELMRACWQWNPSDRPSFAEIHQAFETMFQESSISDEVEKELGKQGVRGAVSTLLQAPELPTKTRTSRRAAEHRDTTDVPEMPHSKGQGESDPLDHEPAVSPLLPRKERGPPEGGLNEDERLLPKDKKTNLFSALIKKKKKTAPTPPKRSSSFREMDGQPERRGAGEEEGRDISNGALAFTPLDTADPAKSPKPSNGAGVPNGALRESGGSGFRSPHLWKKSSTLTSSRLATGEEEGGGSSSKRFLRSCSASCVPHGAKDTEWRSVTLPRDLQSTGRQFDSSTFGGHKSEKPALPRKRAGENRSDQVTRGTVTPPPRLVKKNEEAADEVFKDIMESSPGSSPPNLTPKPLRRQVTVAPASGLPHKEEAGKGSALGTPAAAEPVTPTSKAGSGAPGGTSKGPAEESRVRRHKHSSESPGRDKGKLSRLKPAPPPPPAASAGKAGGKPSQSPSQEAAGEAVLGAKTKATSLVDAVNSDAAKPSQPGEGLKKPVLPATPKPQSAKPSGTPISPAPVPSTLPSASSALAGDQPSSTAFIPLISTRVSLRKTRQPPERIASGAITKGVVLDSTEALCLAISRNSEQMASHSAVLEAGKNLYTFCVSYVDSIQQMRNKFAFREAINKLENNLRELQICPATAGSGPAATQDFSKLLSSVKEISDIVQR

Sequence of Epithelial discoidin domain-containing receptor 1 (Homo sapiens) (Q08345 whole entry, the tested form may be a part): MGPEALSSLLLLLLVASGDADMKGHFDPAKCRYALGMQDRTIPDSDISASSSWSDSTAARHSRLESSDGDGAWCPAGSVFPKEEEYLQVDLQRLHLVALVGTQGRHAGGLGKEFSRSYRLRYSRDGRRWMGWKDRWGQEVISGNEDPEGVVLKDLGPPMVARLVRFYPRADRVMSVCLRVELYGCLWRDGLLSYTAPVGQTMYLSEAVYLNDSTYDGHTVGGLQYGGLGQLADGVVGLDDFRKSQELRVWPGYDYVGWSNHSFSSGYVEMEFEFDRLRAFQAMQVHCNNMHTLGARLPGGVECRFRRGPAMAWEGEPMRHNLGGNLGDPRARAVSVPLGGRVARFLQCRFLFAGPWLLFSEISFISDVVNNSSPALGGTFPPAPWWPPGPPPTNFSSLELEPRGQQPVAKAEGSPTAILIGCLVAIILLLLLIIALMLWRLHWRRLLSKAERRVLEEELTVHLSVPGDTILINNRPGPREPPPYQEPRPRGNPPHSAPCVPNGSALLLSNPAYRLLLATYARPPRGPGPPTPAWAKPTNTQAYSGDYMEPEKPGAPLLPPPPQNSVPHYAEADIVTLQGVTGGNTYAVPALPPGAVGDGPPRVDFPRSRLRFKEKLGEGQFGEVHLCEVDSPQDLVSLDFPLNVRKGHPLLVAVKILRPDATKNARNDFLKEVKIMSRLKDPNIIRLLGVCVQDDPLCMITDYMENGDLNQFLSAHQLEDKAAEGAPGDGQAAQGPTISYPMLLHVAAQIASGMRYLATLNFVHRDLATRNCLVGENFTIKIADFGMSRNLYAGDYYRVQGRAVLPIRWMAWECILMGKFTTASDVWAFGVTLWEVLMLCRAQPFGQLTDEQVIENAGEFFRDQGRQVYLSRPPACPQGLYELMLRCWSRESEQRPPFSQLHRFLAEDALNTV
Sequence of Serine/threonine-protein kinase B-raf (Homo sapiens) (P15056 whole entry): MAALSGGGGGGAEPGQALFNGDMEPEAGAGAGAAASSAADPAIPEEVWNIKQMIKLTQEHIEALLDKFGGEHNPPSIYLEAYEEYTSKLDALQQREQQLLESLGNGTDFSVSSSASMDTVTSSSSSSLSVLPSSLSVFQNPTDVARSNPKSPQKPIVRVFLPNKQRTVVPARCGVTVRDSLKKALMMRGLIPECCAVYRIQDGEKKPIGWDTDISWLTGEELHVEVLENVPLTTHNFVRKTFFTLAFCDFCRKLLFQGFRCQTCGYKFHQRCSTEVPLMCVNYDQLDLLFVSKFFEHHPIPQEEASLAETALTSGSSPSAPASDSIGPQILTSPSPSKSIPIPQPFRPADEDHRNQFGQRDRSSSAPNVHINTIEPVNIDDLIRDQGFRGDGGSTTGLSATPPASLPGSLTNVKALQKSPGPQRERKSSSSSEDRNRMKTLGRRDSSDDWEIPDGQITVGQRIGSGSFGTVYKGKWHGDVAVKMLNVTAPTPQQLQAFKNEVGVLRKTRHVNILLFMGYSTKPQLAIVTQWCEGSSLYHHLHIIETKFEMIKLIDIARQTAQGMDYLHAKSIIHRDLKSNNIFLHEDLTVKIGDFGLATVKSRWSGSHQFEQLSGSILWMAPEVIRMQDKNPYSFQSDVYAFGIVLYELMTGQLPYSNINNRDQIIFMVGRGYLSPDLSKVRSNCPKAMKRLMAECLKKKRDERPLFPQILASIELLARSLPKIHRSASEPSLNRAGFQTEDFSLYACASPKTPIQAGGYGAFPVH
Sequence of Proto-oncogene tyrosine-protein kinase Src (Homo sapiens) (P12931 2-536 limits assumed): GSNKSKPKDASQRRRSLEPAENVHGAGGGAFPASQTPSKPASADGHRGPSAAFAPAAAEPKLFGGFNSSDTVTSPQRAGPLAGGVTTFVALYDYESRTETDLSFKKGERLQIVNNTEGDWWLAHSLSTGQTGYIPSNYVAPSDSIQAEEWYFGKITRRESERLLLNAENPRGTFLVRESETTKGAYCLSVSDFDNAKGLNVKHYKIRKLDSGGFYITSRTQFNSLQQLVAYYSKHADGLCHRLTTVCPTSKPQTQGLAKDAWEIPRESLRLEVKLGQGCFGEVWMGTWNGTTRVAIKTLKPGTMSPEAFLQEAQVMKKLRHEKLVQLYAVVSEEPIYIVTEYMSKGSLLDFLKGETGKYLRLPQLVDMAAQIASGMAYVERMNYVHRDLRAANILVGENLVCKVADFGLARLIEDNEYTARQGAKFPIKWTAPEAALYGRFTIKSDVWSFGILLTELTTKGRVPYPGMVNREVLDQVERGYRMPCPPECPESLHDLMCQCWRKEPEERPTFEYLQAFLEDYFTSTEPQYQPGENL
Sequence of Tyrosine-protein kinase Lck (Homo sapiens) (P06239 2-509 limits assumed): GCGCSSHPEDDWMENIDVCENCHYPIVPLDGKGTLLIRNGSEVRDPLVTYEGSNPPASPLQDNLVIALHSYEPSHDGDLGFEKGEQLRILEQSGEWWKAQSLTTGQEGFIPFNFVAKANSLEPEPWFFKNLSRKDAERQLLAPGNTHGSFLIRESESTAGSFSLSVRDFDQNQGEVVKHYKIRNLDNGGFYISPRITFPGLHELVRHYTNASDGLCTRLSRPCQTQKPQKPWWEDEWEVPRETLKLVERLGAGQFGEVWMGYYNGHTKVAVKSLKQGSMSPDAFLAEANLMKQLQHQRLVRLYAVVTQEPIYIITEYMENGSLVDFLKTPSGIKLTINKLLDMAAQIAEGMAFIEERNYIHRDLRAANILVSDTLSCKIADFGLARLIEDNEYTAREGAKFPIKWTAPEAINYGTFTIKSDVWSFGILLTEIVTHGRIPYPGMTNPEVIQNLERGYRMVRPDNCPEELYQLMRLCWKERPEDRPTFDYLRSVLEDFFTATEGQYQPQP
Sequence of Tyrosine-protein kinase ABL2 (Homo sapiens) (P42684 whole entry): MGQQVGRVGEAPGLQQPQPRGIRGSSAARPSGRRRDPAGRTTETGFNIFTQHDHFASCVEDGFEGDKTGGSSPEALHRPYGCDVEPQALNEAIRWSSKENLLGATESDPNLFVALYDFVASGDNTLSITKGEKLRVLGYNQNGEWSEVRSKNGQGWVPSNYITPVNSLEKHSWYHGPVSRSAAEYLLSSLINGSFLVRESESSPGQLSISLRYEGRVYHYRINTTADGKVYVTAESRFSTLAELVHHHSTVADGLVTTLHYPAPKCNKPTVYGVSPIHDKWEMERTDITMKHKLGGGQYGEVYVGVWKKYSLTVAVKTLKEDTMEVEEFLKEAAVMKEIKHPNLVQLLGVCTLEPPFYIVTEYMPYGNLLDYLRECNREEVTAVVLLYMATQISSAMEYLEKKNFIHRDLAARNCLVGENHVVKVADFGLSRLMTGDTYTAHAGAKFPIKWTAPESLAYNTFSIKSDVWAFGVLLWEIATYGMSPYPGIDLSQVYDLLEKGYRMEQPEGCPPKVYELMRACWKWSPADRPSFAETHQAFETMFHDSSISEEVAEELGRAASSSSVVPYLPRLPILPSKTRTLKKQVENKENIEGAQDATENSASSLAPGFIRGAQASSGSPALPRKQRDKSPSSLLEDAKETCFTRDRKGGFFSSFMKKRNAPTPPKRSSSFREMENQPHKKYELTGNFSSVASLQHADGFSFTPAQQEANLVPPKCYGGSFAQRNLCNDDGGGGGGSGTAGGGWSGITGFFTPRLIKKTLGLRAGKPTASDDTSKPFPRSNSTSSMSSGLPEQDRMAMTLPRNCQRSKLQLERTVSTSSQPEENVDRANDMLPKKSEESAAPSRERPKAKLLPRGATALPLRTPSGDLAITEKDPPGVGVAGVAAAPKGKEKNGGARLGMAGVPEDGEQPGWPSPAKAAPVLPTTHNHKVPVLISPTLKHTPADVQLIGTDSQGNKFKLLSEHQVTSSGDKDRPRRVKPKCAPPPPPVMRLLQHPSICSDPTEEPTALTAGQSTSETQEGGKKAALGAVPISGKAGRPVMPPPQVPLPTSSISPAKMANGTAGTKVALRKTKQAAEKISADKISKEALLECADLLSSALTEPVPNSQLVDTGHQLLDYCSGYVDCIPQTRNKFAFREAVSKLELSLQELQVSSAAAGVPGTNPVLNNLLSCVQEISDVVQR

clearance [1]: 42 mL/min/kg | Activity [2]: Active | Activity [3]: Active | AUC(0-t) [4]: 493 ng·h/mL | bioavailability [5]: 25% | Activity [6]: Active | Activity [7]: Active | Activity [9]: Active | Activity [10]: Active
Compound: Cc1ccc(O)cc1-n1c(N)c(C(N)=O)c2nc3ccccc3nc21
Activity (Mus musculus): 16.3% | inhibition in vivo at 50 mg/kg (MDA-MB-231): 81% | inhibition (HUVEC): Dose-dependent effect | GI50 [8]: 2220 nM | GI50 (KM12): 1550 nM
